Test results reported in ChEMBL document CHEMBL4265962, “Pyrrolidine nucleoside bisphosphonates as antituberculosis agents targeting hypoxanthine-guanine phosphoribosyltransferase” (Eur J Med Chem, 2018).
≈ marks a conversion by molar mass, not a printed value.

Experiments:
[1] = target: T1, Hypoxanthine-guanine phosphoribosyltransferase (Mycobacterium tuberculosis (strain ATCC 25618 / H37Rv), UniProt P9WHQ9); test: Inhibition of Mycobacterium tuberculosis recombinant N-terminal 6His-tagged HGPRT expressed in Escherichia coli BL21 (DE3) using fixed concentration of guanine and variable concentrations of PRib-PP as substrate by spectrophotometric analysis
T1 sequence (P9WHQ9 whole entry): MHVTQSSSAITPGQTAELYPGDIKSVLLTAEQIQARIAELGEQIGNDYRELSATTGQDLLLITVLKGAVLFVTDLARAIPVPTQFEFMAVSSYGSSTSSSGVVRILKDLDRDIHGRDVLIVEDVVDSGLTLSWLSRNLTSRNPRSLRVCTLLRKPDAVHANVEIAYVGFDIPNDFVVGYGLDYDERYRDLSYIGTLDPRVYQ
Method in brief: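 Recombinant MtHGPRT, stored in 0.1 M Tris-HCl, 12 mM MgCl2, pH 7.4 with 200 μM PRib-PP at -80 °C. Continuous spectrophotometric assay following guanine to GMP at 257.5 nm in 0.01 M phosphate, 12 mM MgCl2, pH 7.4.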

[2] = target: T2, Hypoxanthine-guanine phosphoribosyltransferase (Homo sapiens, UniProt P00492); test: Inhibition of human HGPRT using fixed concentration of guanine and variable concentrations of PRib-PP as substrate by spectrophotometric analysis
T2 sequence (P00492 whole entry): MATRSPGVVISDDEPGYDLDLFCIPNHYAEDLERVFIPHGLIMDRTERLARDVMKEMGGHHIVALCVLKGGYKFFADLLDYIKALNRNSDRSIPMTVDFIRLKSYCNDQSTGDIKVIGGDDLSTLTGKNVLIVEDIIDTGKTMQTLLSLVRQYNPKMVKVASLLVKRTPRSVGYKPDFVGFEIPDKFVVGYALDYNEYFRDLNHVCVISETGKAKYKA

[3] = target: T1, Hypoxanthine-guanine phosphoribosyltransferase; test: Inhibition of Mycobacterium tuberculosis recombinant N-terminal 6His-tagged HGPRT expressed in Escherichia coli BL21 (DE3) using fixed concentration of guanine and variable concentrations of PRib-PP as substrate in presence of pyrophosphate by spectrophotometric analysis
Method in brief: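 Continuous assay of recombinant MtHGPRT at 257.5 nm (guanine to GMP) in 0.01 M phosphate, 12 mM MgCl2, pH 7.4, with 400 μM pyrophosphate added.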

[4] = Ratio of Ki for Mycobacterium tuberculosis recombinant N-terminal 6His-tagged HGPRT expressed in Escherichia coli BL21 (DE3) to Ki for human HGPRT
[5] = tested on: Mycobacterium tuberculosis; test: Antitubercular activity against Mycobacterium tuberculosis H37Rv after 5 days under hypoxic condition by resazurin dye-based assay; assay type: functional; details: 120 h
[6] = tested on: Mycobacterium tuberculosis; test: Antitubercular activity against Mycobacterium tuberculosis H37Rv infected in human THP-1 cells after 4 days by fluorescence based assay; assay type: functional; details: 96 h
Method in brief: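 THP-1 cells differentiated with 50 ng/ml PMA for 72 h (5×10^5 cells/mL), infected with mCherry-expressing H37Rv at MOI 1:1 for 2 h, washed twice to remove extracellular bacilli.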

[7] = Cytotoxicity against human A549 cells after 4 days by Coulter counting analysis; assay type: cell-based
Method in brief: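 A549 cells seeded at 7500/well; serially diluted compounds added the next day. After 4 days at 37 °C, cells were trypsinized and counted. CC50 is the concentration that gives 50% inhibition of proliferation relative to no-compound control. It was obtained by extrapolation assuming a semi-log dose-response.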

[8] = target: T2, Hypoxanthine-guanine phosphoribosyltransferase; test: Inhibition of recombinant human HGPRT using fixed concentration of guanine and variable concentrations of PRib-PP as substrate by Hanes plot analysis
[9] = tested on: Mycobacterium tuberculosis; test: Ratio of MIC90 for Mycobacterium tuberculosis H37Rv under hypoxic condition to MIC90 for replicating stage of Mycobacterium tuberculosis H37Rv; assay type: functional
Method in brief: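 Inhibitors were serially diluted, incubated 5 days at 37 °C, then read by fluorescence (ex 530/em 590) for MIC90. The hypoxic arm used a 0.1% O₂ chamber, was read 48 h after resazurin addition, and ran isoniazid controls in parallel.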

[10] = tested on: Mycobacterium tuberculosis; test: Antitubercular activity against replicating stage of Mycobacterium tuberculosis H37Rv after 5 days by resazurin dye-based assay; assay type: functional; details: 120 h

SMILES | Ki [1] [nM] | Ki [2] [nM] | Ratio Ki [4] | further results
Nc1nc2c(ncn2[C@@H]2CNC[C@@H]2OCP(=O)(O)O)c(=O)[nH]1 | 8000 | 29000 | 0.3 | Ki [3]: 740 nM
O=C(CCP(=O)(O)O)N1C[C@@H](n2cnc3c(O)ncnc32)[C@H](OC[C@H](O)P(=O)(O)O)C1 | 200 | – | – | –
O=C(CCP(=O)(O)O)N1C[C@@H](n2cnc3c(O)ncnc32)[C@H](OC[C@@H](O)P(=O)(O)O)C1 | 60 | – | – | –
Nc1nc2c(ncn2[C@@H]2CN(C(=O)CCP(=O)(O)O)C[C@H]2OC[C@@H](O)P(=O)(O)O)c(=O)[nH]1 | 60 | – | 20 | MIC90 [5]: 29 µM (≈ 14.4 µg/mL); MIC90 [6]: 85 µM (≈ 42.2 µg/mL); CC50 at 96 h [7]: 132000 nM; Ki [8]: 3 nM; Ratio [9]: 2; MIC90 [10]: 14 µM (≈ 6.95 µg/mL)
O=C(CCP(=O)(O)O)N1C[C@H](OCCP(=O)(O)O)[C@H](n2cnc3c(O)ncnc32)C1 | 420 | 600 | 0.7 | –
Nc1nc2c(ncn2[C@@H]2CN(C(=O)CCP(=O)(O)O)C[C@H]2OC[C@H](O)P(=O)(O)O)c(=O)[nH]1 | 130 | – | 16 | Ki [8]: 8 nM
Nc1nc2c(ncn2[C@@H]2CN(C(=O)CCP(=O)(O)O)C[C@@H]2OCCP(=O)(O)O)c(=O)[nH]1 | 40 | 30 | 1.3 | –
O=P(O)(O)CO[C@H]1CNC[C@H]1n1cnc2c(O)ncnc21 | 88000 | 327000 | 0.3 | Ki [3]: 3000 nM
